Experimental data as given in ChEMBL document CHEMBL1212693, “Dorsomorphin inhibits BMP signals required for embryogenesis and iron metabolism” (Nat Chem Biol, 2008).
Active and inactive are the calls of the source.

Legend:
Danio rerio [1] = species: Danio rerio; assay: Inhibition of BMPR1 in zebrafish assessed as penetrance of normal embryonic axis dorsalization at 10 uM treated at 4 to 8 hrs post-fertilization measured at 48 hrs; parameters: scale not given: the % may be the effect or the level left
Danio rerio [2] = species: Danio rerio; assay: Inhibition of BMPR1 in zebrafish assessed as severity of embryonic axis dorsalization at 0.2 uM treated at 3 hrs post-fertilization measured at 48 hrs; parameters: scale not given: the % may be the effect or the level left
Mus musculus [3] = species: Mus musculus; assay: Inhibition of activin receptor-mediated Smad-2 phosphorylation in activin-stimulated mouse PASMC at => 10 uM treated 30 mins before activin challenge measured after 30 mins by immunoblot analysis
Method in brief: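 PASMCs serum-starved 24 h (0.5% FCS RPMI) were pretreated 30 min with compound at 0.1–20 µM or vehicle. They were then stimulated 30 min with recombinant TGF-β1 or activin A. Phospho-SMAD2 was detected by immunoblot of SDS lysates, and phosphorimager quantification was used.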

Mus musculus [4] = species: Mus musculus; assay: Inhibition of BMPR1-mediated Smad-1 phosphorylation in BMP4-stimulated mouse PASMC at 100 to 200 ng/ml treated 30 mins before BMP4 challenge measured after 30 mins by immunoblot analysis
Method in brief: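 Mouse PASMCs were serum-reduced 24 h in 0.5% FCS RPMI, pretreated 30 min with noggin or vehicle, then given BMP4 for 30 min. Lysates in SDS buffer were immunoblotted for phospho-SMAD1/5/8 and phospho-MAPK p38, and signals were quantitated by phosphorimager.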

Mus musculus [5] = species: Mus musculus; assay: Inhibition of BMPR1-mediated Smad-8 phosphorylation in BMP7-stimulated mouse PASMC at 4 uM treated 30 mins before BMP7 challenge measured after 30 mins by immunoblot analysis
Method in brief: (§1)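 Wild-type mouse PASMCs were kept in RPMI with 0.5% FCS for 24 h. They were preincubated with compound or vehicle for 30 min, then stimulated for 30 min with recombinant BMP2, BMP4, BMP6 or BMP7 at 10 ng ml−1. Lysates in SDS buffer were immunoblotted with anti-phospho-SMAD1/5/8. Total SMAD1 and α-tubulin served as loading controls, and bands were quantified by phosphorimager.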

Danio rerio [6] = species: Danio rerio; assay: Inhibition of BMPR1 in zebrafish assessed as penetrance of moderate embryonic axis dorsalization at 10 uM treated continuously from 8 hrs post-fertilization measured at 48 hrs; parameters: scale not given: the % may be the effect or the level left
Mus musculus [7] = species: Mus musculus; assay: Inhibition of BMPR1-mediated Smad-1 phosphorylation in BMP7-stimulated mouse PASMC at 4 uM treated 30 mins before BMP7 challenge measured after 30 mins by immunoblot analysis; method in brief: as §1
Danio rerio [8] = species: Danio rerio; assay: Inhibition of BMPR1 in zebrafish assessed as penetrance of mild embryonic axis dorsalization at 2 uM treated at 3 hrs post-fertilization measured at 48 hrs; parameters: scale not given: the % may be the effect or the level left
Method in brief: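 Compound added at the stated times and concentrations. Gross morphology scored visually at up to 48 h.p.f. for dorsalization of the embryonic axis.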

HepG2 = assay: Inhibition of hepcidin mRNA expression in human HepG2 cells at 10 uM […] by qRT-PCR analysis relative to control; type: functional
Danio rerio [9] = species: Danio rerio; assay: Inhibition of BMPR1 in zebrafish assessed as penetrance of moderate embryonic axis dorsalization at 5 uM treated at 3 hrs post-fertilization measured at 48 hrs; parameters: scale not given: the % may be the effect or the level left

c1cc(-c2cnn3cc(-c4ccc(OCCN5CCCCC5)cc4)cnc23)ccn1 [DORSOMORPHIN]
active: inhibition (Mus musculus [3]) | inhibition (Mus musculus [4]) | inhibition (Mus musculus [5]) | inhibition (Mus musculus [7])
50: fold change (FC) (HepG2)
0%: Activity (Danio rerio [1]) | Activity (Danio rerio [2]) | Activity (Danio rerio [6]) | Activity (Danio rerio [8]) | Activity (Danio rerio [9])
